Results taken from ChEMBL document CHEMBL1125826, “Synthesis and biological activity of 5-amino- and 5-hydroxyquinolones, and the overwhelming influence of the remote N1-substituent in determining the structure-activity relationship” (1991).
In brackets after ≈: the same amount, converted by molar mass.

Tests used:
Format in all cases: functional
Enterococcus faecalis = test: Antibacterial activity was determined against gram positive organism, Streptococcus faecalis MGH-2; details: Enterococcus faecalis; read-out: MIC
Summary of the method: (§1)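 MIC (µg/mL) by standard microtitration against a panel of 10 Gram-positive and Gram-negative organisms; values averaged from multiple experiments.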

Streptococcus pneumoniae = test: Antibacterial activity was determined against gram positive organism, Streptococcus pneumoniae SV-1; details: Streptococcus pneumoniae; read-out: MIC; summary of the method: as §1
Bacteria [1] = test: MIC ratio measured as the mean MICs of gram-negative bacteria
Summary of the method: (§2)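 Geometric mean of the microtitration MICs (µg/mL) over the Gram-negative organisms, and separately over the Gram-positive organisms, of the 10-strain panel; individual MICs averaged from multiple experiments.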

Escherichia coli = test: Antibacterial activity was determined against gram negative organism, Escherichia coli vogel; details: Escherichia coli; read-out: MIC; summary of the method: as §1
Streptococcus pyogenes = test: Antibacterial activity was determined against gram positive organism, Streptococcus pyogenes C203; details: Streptococcus pyogenes; read-out: MIC; summary of the method: as §1
Enterobacter cloacae = test: Antibacterial activity was determined against gram negative organism, Enterobacter cloacae MA2646; details: Enterobacter cloacae; read-out: MIC
Pseudomonas aeruginosa = test: Antibacterial activity was determined against gram negative organism, Pseudomonas aeruginosa UI-18; details: Pseudomonas aeruginosa; read-out: MIC; summary of the method: as §1
[2] = biological target: DNA gyrase (Escherichia coli) (UniProt P0AES6+P0AES4); test: Minimum inhibitory concentration against Escherichia coli DNA-gyrase in supercoiling assay
Bacteria [3] = test: Antibacterial activity was determined against gram negative organism, Providencia rettgeri. M1771; details: Bacteria; read-out: MIC; summary of the method: as §1
Klebsiella pneumoniae = test: Antibacterial activity was determined against gram negative organism, Klebsiella pneumoniae MGH-2; details: Klebsiella pneumoniae; read-out: MIC; summary of the method: as §1
Staphylococcus aureus [4] = test: Antibacterial activity was determined against gram positive organism, Staphylococcus aureus H228; details: Staphylococcus aureus; read-out: MIC; summary of the method: as §1
Staphylococcus aureus [5] = test: Antibacterial activity was determined against gram positive organism, Staphylococcus aureus UC76; summary of the method: as §1
Bacteria [6] = test: MIC ratio measured as the mean MICs of gram-positive bacteria; summary of the method: as §2
[7] = Staphylococcus aureus, read-out: MIC

Row | MIC (Enterococcus faecalis) | MIC (Streptococcus pneumoniae) | Geometric mean MIC over Gram-negative bacteria (µg/mL) (Bacteria [1]) | MIC (Escherichia coli) | MIC (Streptococcus pyogenes) | MIC (Enterobacter cloacae) | MIC (Pseudomonas aeruginosa) | MIC [2] | MIC (Bacteria [3]) | MIC (Klebsiella pneumoniae) | MIC (Staphylococcus aureus [4]) | MIC (Staphylococcus aureus [5]; [7]) | Geometric mean MIC over Gram-positive bacteria (µg/mL) (Bacteria [6]) | MIC (Staphylococcus aureus [5]) | Structure (SMILES)
1 | 0.8 µg/mL (≈ 2.27 µM) | 0.8 µg/mL (≈ 2.27 µM) | 0.3 | 0.1 µg/mL (≈ 0.284 µM) | 0.8 µg/mL (≈ 2.27 µM) | 0.2 µg/mL (≈ 0.568 µM) | 1.6 µg/mL (≈ 4.54 µM) | 2.5 µg/mL (≈ 7.1 µM) | 0.4 µg/mL (≈ 1.14 µM) | 0.2 µg/mL (≈ 0.568 µM) | 0.4 µg/mL (≈ 1.14 µM) | 0.2 µg/mL (≈ 0.568 µM) | 0.53 |  | CCn1cc(C(=O)O)c(=O)c2c(N)c(F)c(N3CCC(N)C3)c(F)c21 (stereo unspecified)
2 | 3.1 µg/mL (≈ 8.77 µM) | 1.6 µg/mL (≈ 4.53 µM) | 0.35 | 0.2 µg/mL (≈ 0.566 µM) | 1.6 µg/mL (≈ 4.53 µM) | 0.2 µg/mL (≈ 0.566 µM) | 0.8 µg/mL (≈ 2.26 µM) | 2.5 µg/mL (≈ 7.08 µM) | 0.4 µg/mL (≈ 1.13 µM) | 0.4 µg/mL (≈ 1.13 µM) | 1.6 µg/mL (≈ 4.53 µM) | 0.2 µg/mL (≈ 0.566 µM) | 1.2 |  | CCn1cc(C(=O)O)c(=O)c2c(O)c(F)c(N3CCC(N)C3)c(F)c21 (stereo unspecified)
3 | 1.6 µg/mL (≈ 4.61 µM) | 1.6 µg/mL (≈ 4.61 µM) | 0.6 | 0.2 µg/mL (≈ 0.576 µM) | 1.6 µg/mL (≈ 4.61 µM) | 0.2 µg/mL (≈ 0.576 µM) | 6.3 µg/mL (≈ 18.1 µM) | 2.5 µg/mL (≈ 7.2 µM) | 0.8 µg/mL (≈ 2.3 µM) | 0.4 µg/mL (≈ 1.15 µM) | 1.6 µg/mL (≈ 4.61 µM) |  | 1.21 | 0.4 µg/mL (≈ 1.15 µM) | CCn1cc(C(=O)O)c(=O)c2cc(F)c(N3CC(C)NC(C)C3)cc21 (stereo unspecified)
4 | 1.6 µg/mL (≈ 4.8 µM) | 1.6 µg/mL (≈ 4.8 µM) | 0.23 | 0.1 µg/mL (≈ 0.3 µM) | 1.6 µg/mL (≈ 4.8 µM) | 0.1 µg/mL (≈ 0.3 µM) | 1.6 µg/mL (≈ 4.8 µM) | 2.5 µg/mL (≈ 7.5 µM) | 0.2 µg/mL (≈ 0.6 µM) | 0.2 µg/mL (≈ 0.6 µM) | 1.6 µg/mL (≈ 4.8 µM) |  | 1.05 | 0.2 µg/mL (≈ 0.6 µM) | CCn1cc(C(=O)O)c(=O)c2cc(F)c(N3CCNC(C)C3)cc21 (stereo unspecified)
5 | 0.4 µg/mL (≈ 1.13 µM) | 0.4 µg/mL (≈ 1.13 µM) | 0.13 | 0.05 µg/mL (≈ 0.141 µM) | 0.4 µg/mL (≈ 1.13 µM) | 0.05 µg/mL (≈ 0.141 µM) | 0.8 µg/mL (≈ 2.26 µM) | 2.5 µg/mL (≈ 7.07 µM) | 0.2 µg/mL (≈ 0.565 µM) | 0.1 µg/mL (≈ 0.283 µM) | 0.4 µg/mL (≈ 1.13 µM) |  | 0.3 | 0.1 µg/mL (≈ 0.283 µM) | CCn1cc(C(=O)O)c(=O)c2cc(F)c(N3CCC(N)C3)c(Cl)c21 (stereo unspecified)
6 | 12.5 µg/mL (≈ 34 µM) | 12.5 µg/mL (≈ 34 µM) |  | 0.4 µg/mL (≈ 1.09 µM) | 12.5 µg/mL (≈ 34 µM) | 0.4 µg/mL (≈ 1.09 µM) | 12.5 µg/mL (≈ 34 µM) | 5 µg/mL (≈ 13.6 µM) | 1.6 µg/mL (≈ 4.36 µM) | 0.8 µg/mL (≈ 2.18 µM) | 6.3 µg/mL (≈ 17.1 µM) | 1.6 µg/mL (≈ 4.36 µM) |  |  | CCn1cc(C(=O)O)c(=O)c2c(O)c(F)c(N3CCNC(C)C3)c(F)c21 (stereo unspecified)

Row | Structure (SMILES) | MIC (Enterococcus faecalis) | MIC (Streptococcus pneumoniae) | Geometric mean MIC over Gram-negative bacteria (µg/mL) (Bacteria [1]) | MIC (Escherichia coli) | MIC (Streptococcus pyogenes) | MIC (Enterobacter cloacae) | MIC (Pseudomonas aeruginosa) | MIC [2] | MIC (Bacteria [3]) | MIC (Klebsiella pneumoniae) | MIC (Staphylococcus aureus [4]) | MIC (Staphylococcus aureus [5]; [7]) | Geometric mean MIC over Gram-positive bacteria (µg/mL) (Bacteria [6]) | MIC (Staphylococcus aureus [5])
7 | CCn1cc(C(=O)O)c(=O)c2c(N)c(F)c(N3CCNCC3)cc21 | 0.2 µg/mL (≈ 0.598 µM) | 0.1 µg/mL (≈ 0.299 µM) | 0.6 | 0.2 µg/mL (≈ 0.598 µM) | 0.05 µg/mL (≈ 0.15 µM) | 0.2 µg/mL (≈ 0.598 µM) | 3.1 µg/mL (≈ 9.27 µM) | 2.5 µg/mL (≈ 7.48 µM) | 1.6 µg/mL (≈ 4.79 µM) | 0.4 µg/mL (≈ 1.2 µM) | 0.4 µg/mL (≈ 1.2 µM) | 0.05 µg/mL (≈ 0.15 µM) | 0.11 | 
8 | NC1CCN(c2c(F)cc3c(=O)c(C(=O)O)cn(C4CC4)c3c2Cl)C1 (stereo in doubt; 1f-4) |  |  | 0.057 |  |  |  |  | 0.25 µg/mL (≈ 0.683 µM) |  |  |  |  |  | 
9 | CCn1cc(C(=O)O)c(=O)c2c(N)c(F)c(N3CCNCC3)c(F)c21 | 1.6 µg/mL (≈ 4.54 µM) | 1.6 µg/mL (≈ 4.54 µM) | 0.26 | 0.1 µg/mL (≈ 0.284 µM) | 3.1 µg/mL (≈ 8.8 µM) | 0.2 µg/mL (≈ 0.568 µM) | 0.8 µg/mL (≈ 2.27 µM) | 2.5 µg/mL (≈ 7.1 µM) | 0.4 µg/mL (≈ 1.14 µM) | 0.2 µg/mL (≈ 0.568 µM) | 1.6 µg/mL (≈ 4.54 µM) | 0.2 µg/mL (≈ 0.568 µM) | 1.15 | 
10 | NC1CCN(c2c(F)cc3c(=O)c(C(=O)O)cn(C4CC4)c3c2Cl)C1 (stereo in doubt; 1h-4) |  |  | 0.029 |  |  |  |  | 0.5 µg/mL (≈ 1.37 µM) |  |  |  |  |  | 
